In ChEMBL document CHEMBL3865782 (2016):
≈ marks a conversion by molar mass, not a printed value. Calls of active or inactive are those of the source. The calls are words filed in the database; no cut-off is given here.

Assays:
Format in all cases: functional
Bacillus subtilis [1] = test: Antibacterial activity against Bacillus subtilis P10A derived after 10 passage in presence of JBIR-100 after 16 to 18 hrs by microbroth dilution assay relative to Bacillus subtilis ATCC 47096
Bacillus subtilis [2] = test: Antibacterial activity against Bacillus subtilis P10C derived after 10 passage in presence of JBIR-100 after 16 to 18 hrs by microbroth dilution assay
Method in brief: (§1)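 Mutants were derived from B. subtilis ATCC 47096 in three independent cultures. Each was passaged 10 times every 24 h at 37 °C in LB, starting at 0.5× MIC and raised in 0.5× MIC steps. Isolates were restreaked three times on drug-free LB agar to confirm stability.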

Bacillus subtilis [3] = test: Antibacterial activity against Bacillus subtilis ATCC 47096 after 16 to 18 hrs by microbroth dilution assay
Method in brief: (§2)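 Broth microdilution per CLSI in LB at 37 °C with aeration. Twofold serial dilutions from a starting concentration of 64 μM were added to wells holding ~5 × 10^4 CFU of the test strain. Turbidity was read after 16–18 h. MIC was taken as the lowest concentration with no visible growth.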

Bacillus subtilis [4] = test: Antibacterial activity against Bacillus subtilis P10A derived after 10 passage in presence of JBIR-100 after 16 to 18 hrs by microbroth dilution assay; method in brief: as §1
Bacillus subtilis [5] = test: Antibacterial activity against Bacillus subtilis P10B derived after 10 passage in presence of JBIR-100 after 16 to 18 hrs by microbroth dilution assay relative to Bacillus subtilis ATCC 47096
Bacillus subtilis [6] = test: Antibacterial activity against Bacillus subtilis P10B derived after 10 passage in presence of JBIR-100 after 16 to 18 hrs by microbroth dilution assay; method in brief: as §1
Bacillus subtilis [7] = test: Antibacterial activity against Bacillus subtilis P10C derived after 10 passage in presence of JBIR-100 after 16 to 18 hrs by microbroth dilution assay relative to Bacillus subtilis ATCC 47096
Bacillus thuringiensis = test: Antibacterial activity against Bacillus sp. Al Hakam after 16 to 18 hrs by microbroth dilution assay
Method in brief: (§3)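 Broth microdilution following CLSI, in LB at 37 °C with aeration. Starting at 64 μM, two-fold serial dilutions were added to wells holding ~5 × 10^4 CFU. Turbidity was inspected after 16–18 h. The MIC was the lowest concentration that inhibited visible growth.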

Bacillus subtilis [8] = test: Antibacterial activity against Bacillus subtilis ATCC 47096 assessed as induction of membrane damage after 30 mins by propidium iodide staining based fluorescent microscopic analysis
Method in brief: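 Cells grown in LB at 37 °C to OD600 0.5 were resuspended in PBS pH 7.4 with DMSO vehicle, 8, 32 or 64 μM compound for 30 min at ~22 °C. Cells were then washed, stained with 10 μM propidium iodide for 15 min, immobilized in agarose, and imaged by confocal fluorescence and DIC microscopy.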

[9] = system: Mycolicibacterium smegmatis; test: Antibacterial activity against Mycobacterium smegmatis NRRL B-14616 after 16 to 18 hrs by microbroth dilution assay
Method in brief: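 Broth microdilution following CLSI, in LB with 0.05% Tween 80 at 37 °C with aeration. Two-fold serial dilutions started at 64 μM, with ~5 × 10^4 CFU per well. Wells were read by visible turbidity after 16–18 h. The MIC was the lowest concentration preventing visible growth.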

Bacillus subtilis [10] = test: Bactericidal activity against Bacillus subtilis ATCC 47096 after 16 hrs; conditions: ATCC 47096, 16 h, read-out: MBC=>99.9
Escherichia coli [11] = test: Antibacterial activity against Escherichia coli DH5alpha after 16 to 18 hrs by microbroth dilution assay; conditions: DH5[alpha]
Method in brief: (§4)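 CLSI microbroth dilution. Compound was two-fold serially diluted from a 64 μM starting concentration into wells holding ~5 × 10^4 CFU of the test strain. After 16–18 h incubation, the MIC was taken as the lowest concentration causing no visible turbidity.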

[12] = Antifungal activity against Kluyveromyces lactis after 16 to 18 hrs by microbroth dilution assay
Method in brief: (§5)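 Yeast grown in YPD at 30 °C with aeration. CLSI microdilution used two-fold dilutions from a 64 μM start and ~5 × 10^4 CFU per well. Visible turbidity was scored at 16–18 h. The MIC was the lowest concentration without visible growth.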

[13] = Antifungal activity against Zygosaccharomyces rouxii after 40 to 42 hrs by microbroth dilution assay
Method in brief: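 CLSI microdilution in YPD at 30 °C with aeration. Two-fold serial dilutions started at 64 μM, with ~5 × 10^4 CFU per well. Incubation was extended to 40–42 h before turbidity inspection. The MIC was the lowest concentration inhibiting visible growth.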

[14] = Antifungal activity against Saccharomyces cerevisiae after 16 to 18 hrs by microbroth dilution assay; method in brief: as §5
Bacillus cereus = test: Antibacterial activity against Bacillus cereus ATCC 4342 after 16 to 18 hrs by microbroth dilution assay; method in brief: as §3
Bacillus subtilis [15] = test: Antibacterial activity against Bacillus subtilis ATCC 47096 assessed as induction of membrane depolarization after 30 mins by DiOC2(3) dye based flow cytometric analysis
Method in brief: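 Three independent LB cultures grown to OD600 0.5 were diluted into PBS containing DiOC2(3) with DMSO vehicle, 5 μM CCCP (positive control), or 0.1–1.0 μM compound. Cells were mixed 30 min at ~22 °C and analysed by flow cytometry. Red/green fluorescence ratio geometric means were normalized to vehicle.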

Candida albicans = test: Antifungal activity against Candida albicans after 16 to 18 hrs by microbroth dilution assay
Method in brief: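 CLSI microbroth dilution in YPD at 30 °C with aeration. Two-fold serial dilutions started at 128 μM, with ~5 × 10^4 CFU per well. Turbidity was inspected after 16–18 h. The MIC was the lowest concentration inhibiting visible growth.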

Enterococcus faecium = test: Antibacterial activity against Vancomycin-resistant Enterococcus faecium U503 after 16 to 18 hrs by microbroth dilution assay; method in brief: as §2
Debaryomyces hansenii = test: Antifungal activity against Debaryomyces hansenii after 16 to 18 hrs by microbroth dilution assay; method in brief: as §5
Pseudomonas putida = test: Antibacterial activity against Pseudomonas putida KT2440 after 16 to 18 hrs by microbroth dilution assay; method in brief: as §4
Bacillus subtilis [16] = test: Bactericidal activity against Bacillus subtilis ATCC 47096 at 8 to 32 uM after 16 hrs
Method in brief: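 Mid-exponential cultures (OD600 0.4, diluted 1000-fold from stationary cultures into LB) were treated with vehicle (DMSO), 8, 16 or 32 μM at 37 °C. OD595 was read every 10 min for 16 h with shaking between reads. Values were normalized to 0.4 at t = 0 and averaged over three independent cultures.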

Escherichia coli [17] = test: Antibacterial activity against Escherichia coli MC1061 after 16 to 18 hrs by microbroth dilution assay; method in brief: as §4
Staphylococcus aureus = test: Antibacterial activity against Methicillin-resistant Staphylococcus aureus USA300 after 16 to 18 hrs by microbroth dilution assay; method in brief: as §2
Bacillus subtilis [18] = test: Antibacterial activity against Bacillus subtilis subsp. subtilis str. 168 after 16 to 18 hrs by microbroth dilution assay; method in brief: as §3

Structure (SMILES)	fold change (FC) (Bacillus subtilis [1])	MIC (Bacillus subtilis [2])	MIC (Bacillus subtilis [3])	MIC (Bacillus subtilis [4])	fold change (FC) (Bacillus subtilis [5])	MIC (Bacillus subtilis [6])	fold change (FC) (Bacillus subtilis [7])	also measured
O=C(N[C@H](CO)[C@H](O)c1ccc([N+](=O)[O-])cc1)C(Cl)Cl [CHLORAMPHENICOL]	2	8 µM	8 µM (≈ 2.59 µg/mL)	4 µM	2	8 µM	2	
CO[C@H]1/C=C/C=C(\C)C[C@H](C)[C@H](O)[C@H](C)/C=C(C)/C=C(\C)C(=O)O[C@@H]1[C@@H](C)[C@@H](O)[C@H](C)[C@@]1(O)C[C@@H](OC(=O)/C=C/C(=O)O)[C@H](C)[C@@H](C(C)C)O1		16 µM	8 µM (≈ 5.64 µg/mL)	16 µM		16 µM		MIC (Bacillus thuringiensis): 4 µM (≈ 2.82 µg/mL); Activity (Bacillus subtilis [8]): Dose-dependent effect; MIC [9]: > 64 µM; MBC (Bacillus subtilis [10]): 16 µM (≈ 11.3 µg/mL); MIC (Escherichia coli [11]): > 64 µM; MIC [12]: > 64 µM; MIC [13]: 32 µM (≈ 22.6 µg/mL); MIC [14]: > 64 µM; MIC (Bacillus cereus): 4 µM (≈ 2.82 µg/mL); Activity (Bacillus subtilis [15]): Dose-dependent effect; MIC (Candida albicans): > 128 µM; MIC (Enterococcus faecium): 16 µM (≈ 11.3 µg/mL); MIC (Debaryomyces hansenii): 8 µM (≈ 5.64 µg/mL); MIC (Pseudomonas putida): > 64 µM; Activity (Bacillus subtilis [16]): Active; MIC (Escherichia coli [17]): > 64 µM; MIC (Staphylococcus aureus): 4 µM (≈ 2.82 µg/mL); MIC (Bacillus subtilis [18]): 8 µM (≈ 5.64 µg/mL)
CN[C@H](CC(C)C)C(=O)N[C@H]1C(=O)N[C@@H](CC(N)=O)C(=O)N[C@H]2C(=O)N[C@H]3C(=O)N[C@H](C(=O)N[C@H](C(=O)O)c4cc(O)cc(O)c4-c4cc3ccc4O)[C@H](O)c3ccc(c(Cl)c3)Oc3cc2cc(c3O[C@@H]2O[C@H](CO)[C@@H](O)[C@H](O)[C@H]2O[C@H]2C[C@](C)(N)[C@H](O)[C@H](C)O2)Oc2ccc(cc2Cl)[C@H]1O [VANCOMYCIN]	2	0.0625 µM	0.125 µM (≈ 0.181 µg/mL)	0.125 µM	2	0.0625 µM	2	
CO[C@H]1/C=C/O[C@@]2(C)Oc3c(C)c(O)c4c(O)c(c(/C=N/N5CCN(C)CC5)c(O)c4c3C2=O)NC(=O)/C(C)=C\C=C\[C@H](C)[C@H](O)[C@@H](C)[C@@H](O)[C@@H](C)[C@H](OC(C)=O)[C@@H]1C [RIFAMPIN]	2 - 4	0.125 µM	0.0625 µM (≈ 0.0514 µg/mL)	0.25 µM	2 - 4	0.125 µM	2 - 4	
CC1(C)S[C@@H]2[C@H](NC(=O)[C@H](N)c3ccccc3)C(=O)N2[C@H]1C(=O)O [AMPICILLIN]		0.125 µM	0.125 µM (≈ 0.0437 µg/mL)	0.125 µM		0.125 µM		
NC[C@H]1O[C@H](O[C@H]2[C@H](O)[C@@H](O[C@H]3O[C@H](CO)[C@@H](O)[C@H](N)[C@H]3O)[C@H](N)C[C@@H]2N)[C@H](O)[C@@H](O)[C@@H]1O [KANAMYCIN]	2 - 4	64 µM	256 µM (≈ 124 µg/mL)	128 µM	2 - 4	64 µM	2 - 4	
Oc1cc(Cl)ccc1Oc1ccc(Cl)cc1Cl [TRICLOSAN]		8 µM	8 µM (≈ 2.32 µg/mL)	8 µM		8 µM		
O=C(O)c1cn(C2CC2)c2cc(N3CCNCC3)c(F)cc2c1=O [CIPROFLOXACIN]		0.125 µM	0.125 µM (≈ 0.0414 µg/mL)	0.125 µM		0.125 µM		
